Columns and labels:
HT-29 [1] = assay: Concentration required to kill aerobic HT-29 human colon carcinoma cells in vitro; assay type: functional, cell-based
Procedure, shortened: (§1)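 HT-29 cells tested simultaneously under oxic and hypoxic conditions in a 96-well SRB proliferation assay; TPZ internal control at front and back of assay (n = 2); 8-methyl-5-nitroquinoline second control confirming strict hypoxia. IC50 pooled from seven independent experiments as interexperimental means (mean ± SEM, n ≥ 2).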

[2] = Hypoxic cytotoxicity ratio was measured as IC50 aerobic/IC50 hypoxic; assay type: functional
Procedure, shortened: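 HT-29 cells, SRB proliferation assay with each compound run simultaneously under aerobic and hypoxic conditions; intraexperimental ratio IC50(aerobic)/IC50(hypoxic).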

SCC-7 [3] = assay: Concentration required to kill hypoxic mouse SCCVII cells in vitro; assay type: functional
Procedure, shortened: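 Mouse SCCVII tumour cells exposed to drug for 1 h under hypoxic (anoxic) conditions; clonogenic survival; C10 = concentration reducing plating efficiency to 10% of controls. Values corrected for interexperimental variation in hypoxia using TPZ internal standard: C10(calc) = C10(meas) × [C10(TPZ,mean)/C10(TPZ,meas)].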

HT-29 [4] = assay: Concentration required to kill hypoxic HT-29 human colon carcinoma cells in vitro; assay type: functional, cell-based; procedure, shortened: as §1
[5] = Hypoxic cytotoxicity ratio was measured as C10 aerobic/C10 hypoxic; assay type: functional
Procedure, shortened: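 Mouse SCCVII cells, 1 h drug exposure under aerobic and hypoxic conditions in the same experiment, clonogenic survival; intraexperimental ratio C10(aerobic)/C10(hypoxic), C10 being the concentration giving 10% plating efficiency of controls.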

SCC-7 [6] = assay: Concentration required to kill aerobic mouse SCCVII cells in vitro; assay type: functional
Procedure, shortened: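 Mouse SCCVII tumour cells exposed to drug for 1 h under aerobic conditions; clonogenic survival read-out; C10 = concentration reducing plating efficiency to 10% of controls (one-log kill).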

| SMILES | IC50 (HT-29 [1]) [nM] | Ratio [2] | C10 (SCC-7 [3]) [µM] | IC50 (HT-29 [4]) [nM] | Ratio [5] | C10 (SCC-7 [6]) [µM] |
| --- | --- | --- | --- | --- | --- | --- |
| O=C(NCCOCCNc1n[n+]([O-])c2ccccc2[n+]1[O-])c1cccc2cc3ccccc3nc12 | 72500 | 12.8 | 12.4 | 5700 | 50.8 | 630 |
| CN(CCNC(=O)c1cccc2cc3ccccc3nc12)CCNc1n[n+]([O-])c2ccccc2[n+]1[O-] | 15700 | 87 | 0.93 | 180 | 431 | 400 |
| O=C(NCCNCCNc1n[n+]([O-])c2ccccc2[n+]1[O-])c1cccc2cc3ccccc3nc12 | 7800 | 98.6 | 1.16 | 79 | 48.2 | 56 |
| [O-][n+]1nc(NCCCCCCNc2c3ccccc3nc3ccccc23)[n+]([O-])c2ccccc21 | 620 | 39.7 | 0.61 | 16 | 15.7 | 9.6 |
| CN(CCCNC(=O)c1cccc2cccnc12)CCCNc1n[n+]([O-])c2ccccc2[n+]1[O-] | 36300 | 61.2 | 6.5 | 590 | 13.9 | 90 |
| CN(CCCNC(=O)c1cccc2nc3ccccc3nc12)CCCNc1n[n+]([O-])c2ccccc2[n+]1[O-] | 590 | 4.9 | 1.07 | 120 | 8.8 | 9.4 |
| CN(CCCNC(=O)c1cccc2cc3ccccc3nc12)CCCNc1n[n+]([O-])c2ccccc2[n+]1[O-] | 5350 | 124 | 0.82 | 43 | 51.5 | 42 |
| Cc1cccc2cc3cccc(C(=O)NCCCN(C)CCCNc4n[n+]([O-])c5ccccc5[n+]4[O-])c3nc12 | 8400 | 88.4 | 0.18 | 95 | >167 | >30 |
| CN(CCCNC(=O)c1cccc2ccc(-c3ccncc3)nc12)CCCNc1n[n+]([O-])c2ccccc2[n+]1[O-] | 12000 | 107 | 1.79 | 110 | 7.8 | 14 |
| Nc1n[n+]([O-])c2ccccc2[n+]1[O-] [TIRAPAZAMINE] | 387000 | 62 | 10.2 | 6200 | 258 | 2644 |
| Cc1cccc2nc3cccc(C(=O)NCCCN(C)CCCNc4n[n+]([O-])c5ccccc5[n+]4[O-])c3nc12 | 560 | 31 | 0.35 | 18 | 21.1 | 7.4 |
| O=C(NCCCNCCCNc1n[n+]([O-])c2ccccc2[n+]1[O-])c1cccc2cc3ccccc3nc12 | 5700 | 87.5 | 0.51 | 65 | 12.5 | 6.4 |
